Several values for one entry are separate records, joined by “and”; a condition that tells them apart may be missing. Equal values may be shown once.
Assays:
A. mexicanum AHR [1] = target: T1, A. mexicanum AHR (Ambystoma mexicanum, UniProt A0A0F6TLE0); assay: Transactivation; format: cell-based
T1 sequence (A0A0F6TLE0 1-853): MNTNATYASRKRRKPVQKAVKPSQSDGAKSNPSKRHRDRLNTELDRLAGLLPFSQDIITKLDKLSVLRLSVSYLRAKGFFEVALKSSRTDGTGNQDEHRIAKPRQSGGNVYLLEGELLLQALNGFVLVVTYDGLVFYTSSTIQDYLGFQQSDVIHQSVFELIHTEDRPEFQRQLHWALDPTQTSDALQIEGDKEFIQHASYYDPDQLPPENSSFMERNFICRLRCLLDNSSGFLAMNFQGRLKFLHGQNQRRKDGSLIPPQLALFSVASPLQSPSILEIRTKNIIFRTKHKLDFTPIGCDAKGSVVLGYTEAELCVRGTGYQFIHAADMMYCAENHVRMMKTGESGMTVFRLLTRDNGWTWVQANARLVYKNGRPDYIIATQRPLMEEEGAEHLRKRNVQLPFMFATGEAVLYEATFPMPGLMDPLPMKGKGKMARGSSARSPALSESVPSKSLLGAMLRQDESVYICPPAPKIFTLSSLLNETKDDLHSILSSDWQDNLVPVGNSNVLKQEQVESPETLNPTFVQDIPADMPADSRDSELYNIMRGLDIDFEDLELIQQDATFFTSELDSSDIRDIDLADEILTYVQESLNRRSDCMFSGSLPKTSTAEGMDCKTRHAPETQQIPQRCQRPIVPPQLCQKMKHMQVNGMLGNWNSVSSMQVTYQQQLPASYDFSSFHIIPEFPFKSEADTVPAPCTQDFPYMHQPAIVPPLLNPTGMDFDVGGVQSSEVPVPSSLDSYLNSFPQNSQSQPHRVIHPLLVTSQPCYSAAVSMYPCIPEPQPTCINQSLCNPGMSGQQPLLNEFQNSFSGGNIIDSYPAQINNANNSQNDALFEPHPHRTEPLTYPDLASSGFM

X. laevis AHR1β [2] = target: T2, X. laevis AHR1β (Xenopus laevis, UniProt Q4QY30); assay: Transactivation; format: cell-based
T2 sequence (Q4QY30 1-834): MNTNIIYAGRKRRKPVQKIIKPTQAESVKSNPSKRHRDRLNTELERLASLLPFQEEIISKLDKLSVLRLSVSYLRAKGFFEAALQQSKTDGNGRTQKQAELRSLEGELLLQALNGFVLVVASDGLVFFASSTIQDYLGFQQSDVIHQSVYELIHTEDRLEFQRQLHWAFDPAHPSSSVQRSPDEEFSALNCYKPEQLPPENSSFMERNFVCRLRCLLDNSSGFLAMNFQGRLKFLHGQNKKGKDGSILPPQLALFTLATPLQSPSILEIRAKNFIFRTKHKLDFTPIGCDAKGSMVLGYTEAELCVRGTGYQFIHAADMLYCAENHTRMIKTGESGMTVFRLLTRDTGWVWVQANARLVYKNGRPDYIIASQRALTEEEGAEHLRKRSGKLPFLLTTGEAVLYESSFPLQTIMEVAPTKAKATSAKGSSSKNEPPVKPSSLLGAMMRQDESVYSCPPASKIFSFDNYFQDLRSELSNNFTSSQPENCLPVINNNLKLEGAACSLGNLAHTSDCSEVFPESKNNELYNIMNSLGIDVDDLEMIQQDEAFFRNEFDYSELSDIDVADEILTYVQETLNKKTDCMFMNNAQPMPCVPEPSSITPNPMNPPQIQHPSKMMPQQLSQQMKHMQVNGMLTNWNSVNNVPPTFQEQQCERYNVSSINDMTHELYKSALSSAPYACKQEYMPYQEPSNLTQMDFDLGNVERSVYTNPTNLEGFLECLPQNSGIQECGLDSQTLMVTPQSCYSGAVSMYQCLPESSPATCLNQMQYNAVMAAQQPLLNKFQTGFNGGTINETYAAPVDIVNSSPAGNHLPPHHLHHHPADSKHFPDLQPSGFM

tern AHR = tern AHR (V325, A381) vs chicken AHR (I325, S381); cited from earlier work
A. mexicanum AHR [3] = target: T1, A. mexicanum AHR; assay: Velocity sedimentation analysis of [3H]TCDD binding, A. mexicanum AHR; details: 2 nM [3H]TCDD, 18 h at 4°, sucrose gradients, in vitro synthesized AHR
How it was run: (§1)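 AHR made in vitro from pCMVTNT in a rabbit reticulocyte coupled transcription/translation system, diluted 1:1 in MEDMDG buffer (pH 7.5, molybdate, glycerol, DTT), incubated 18 h at 4° with 2 nM [1,6-3H]TCDD. Run on 10–30% sucrose gradients at 65,000 rpm for 90 min with [14C]catalase marker. Fractions scintillation-counted; specific binding is peak fractions minus empty-vector lysate. Three replicates, mean ± standard error.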

X. laevis AHR1β [4] = target: T2, X. laevis AHR1β; details: cited from earlier work
[5] = tested on: larvae of the tiger salamander; details: cited from earlier work
mouse AHR = details: TCDD binding; cited from earlier work
chicken AHR = details: TCDD binding; cited from earlier work
X. laevis AHR1β [6] = target: T2, X. laevis AHR1β; assay: Velocity sedimentation analysis of [3H]TCDD binding, X. laevis AHR1β; details: 2 nM [3H]TCDD, 18 h at 4°, sucrose gradients, in vitro synthesized AHR
How it was run: as §1

AHR2 from zebrafish = details: TCDD binding; cited from earlier work
zebrafish = details: cited from earlier work
X. laevis AHR1α = details: read-out: apparent Kd; TCDD binding; cited from earlier work

| SMILES | EC50 (A. mexicanum AHR [1]) [pM] | EC50 of axolotl AHR relative to that of the chimeric AHR (A. mexicanum AHR [1]; FICZ 3 h exposure, fold greater than chimeric AHR) | EC50 (X. laevis AHR1β [2]) [pM] | TCDD affinity of tern AHR, fold lower than the chicken AHR (tern AHR) [fold] | Specific [3H]TCDD binding peak relative to mouse AHR or chimeric AHR (A. mexicanum AHR [3]) | Kd (saturability of TCDD binding) (X. laevis AHR1β [4]) | nominal TCDD concentrations defined as sub-lethal [5] | Kd (mouse AHR) [pM] | EC50 of A. mexicanum AHR relative to that of the mouse:frog chimera (A. mexicanum AHR [1]; TCDD 24 h, fold greater than chimeric AHR) [fold] | Kd (chicken AHR) [pM] | Specific [3H]TCDD binding peak relative to mouse AHR or chimeric AHR (X. laevis AHR1β [6]) | Kd (AHR2 from zebrafish) [pM] | LC100 (zebrafish) | Kd (X. laevis AHR1α) [pM] |
| --- | --- | --- | --- | --- | --- | --- | --- | --- | --- | --- | --- | --- | --- | --- |
| O=Cc1c2[nH]c3ccccc3c2cc2[nH]c3ccccc3c12 [FICZ, 6-formylindolo[3,2-b]carbazole] | 450 | about 45 fold | 140 | – | – | – | – | – | – | – | – | – | – | – |
| Clc1cc2c(cc1Cl)Oc1cc(Cl)c(Cl)cc1O2 [TCDD, 2,3,7,8-tetrachlorodibenzo-p-dioxin] | – | – | – | 7 | one-tenth | unsaturable | up to 3.0 μg/L and ≤ 9.3 nM | 2400 | ~300 | 800 | approximately one-tenth | 1100 | no more than 1.55 nM | 47200 |

From article PMC4454367 (Environmental science & technology, 2015)
